Measurements reported in paper PMC8444931 (Clinical and Translational Science, 2021).

How the values were obtained:
[1] = elimination in the rat; type: in vivo; details: preclinical data
[2] = type: physicochemical; details: PARI eFlow nebulizer, dose range 0.1–10 mg
[3] = phase I part A plasma pharmacokinetics; type: in vivo, human; details: for Tmax / AUC(0-t) / Cmax / Vd/F: human, plasma, inhaled or intranasal
Procedure, shortened: (§1)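 Healthy adults got a single nebulized dose (1, 3 or 10 mg). Blood and urine were sampled predose and over 72 h postdose. Plasma and urine PK parameters were estimated per participant and summarized as geometric mean (CV%). Urinary excretion was expressed as cumulative percentage of administered dose.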

[4] = metabolite identification in rat hepatocytes; type: in vitro ADME
[5] = molecular target: T1, Tyk2 (Homo sapiens, UniProt P29597); assay: biochemical
T1 sequence (P29597 897-1176 limits assumed): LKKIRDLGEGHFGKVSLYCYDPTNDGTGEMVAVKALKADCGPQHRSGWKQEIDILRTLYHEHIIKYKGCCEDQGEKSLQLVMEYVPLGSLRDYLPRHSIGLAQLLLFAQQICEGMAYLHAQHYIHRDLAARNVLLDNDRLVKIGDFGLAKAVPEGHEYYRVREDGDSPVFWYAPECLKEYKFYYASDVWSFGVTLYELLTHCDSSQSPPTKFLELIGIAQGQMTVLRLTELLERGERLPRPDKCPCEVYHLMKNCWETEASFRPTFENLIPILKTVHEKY

[6] = phase I part B plasma pharmacokinetics; type: in vivo, human; details: for DN AUCtau / DN Cmax,ss: dose normalized; for DN AUCtau / DN Cmax,ss / Ctrough,ss: geometric mean (geometric CV%); for AUC / Cmax / Tmax: human, inhaled; for AUC / Cmax / Tmax / Ctrough,ss: plasma
Procedure, shortened: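 Healthy adults got nebulized 1, 3 or 10 mg once daily for 7 days. Serial blood was drawn through 24 h after the day-1 dose and from predose through 48 h after the day-7 dose; troughs were drawn predose on days 3–6. Day-7 parameters, including dose-normalized values, were given as geometric mean (geometric CV%). Accumulation ratios were AUCtau/day-1 AUC0-24 and Cmax,ss/day-1 Cmax.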

[7] = phase I part A urine pharmacokinetics; type: in vivo, human; details: geometric mean (CV%)
Procedure, shortened: as §1

[8] = tested on: JAK; assay: cell‐based assays of JAK inhibition; details: Homo sapiens, Epithelial cell, read-out: most potent half‐maximal JAK inhibition (IC50) in a cell‐based assay
[9] = human plasma protein binding; type: in vitro ADME
[10] = tested on: cytokine‐induced STAT6 phosphorylation; assay: cytokine‐induced STAT6 phosphorylation in bronchial epithelial cell lines; type: cell-based; details: data on file, Theravance Biopharma
[11] = metabolism in dog lung S9 fractions; type: in vitro ADME; details: dog lung S9 fortified with 3'‐phosphate‐5'‐phosphosulfate; data on file
[12] = metabolism in rat lung S9; type: in vitro ADME; details: data on file
[13] = molecular target: JAK1 (Homo sapiens, UniProt P23458); assay: biochemical
[14] = phase I part A; type: in vivo, human; details: for TEAE Cough / TEAE Dizziness / TEAE Headache / TEAE related to nezulcitinib / Total participants with TEAEs: part A
Procedure, shortened: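 Healthy adults aged 18–50 (BMI 18–32 kg/m^2, FEV1 ≥80% predicted) in a double-blind, randomized, placebo-controlled single ascending dose study. Three cohorts of 8 (6 active, 2 placebo) got one nebulized dose of 1, 3 or 10 mg or placebo; a sentinel pair was dosed ≥24 h first. TEAEs were coded by MedDRA, with follow-up 1 week (±2 days) post-dose.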

[15] = phase I part B; type: in vivo, human
Procedure, shortened: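 Double-blind, randomized, placebo-controlled multiple ascending dose study in healthy adults aged 18–50 (FEV1 ≥80% predicted). Three cohorts of 10 (8 active, 2 placebo) got nebulized 1, 3 or 10 mg or placebo once daily for 7 days, staying in residence through day 9. Monitoring covered exams, vital signs, 12-lead ECGs, spirometry, clinical labs and MedDRA-coded TEAEs; follow-up came 1 week (±2 days) after the last dose.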

[16] = molecular target: JAK2 (Homo sapiens, UniProt O60674); assay: biochemical
[17] = metabolite identification in human hepatocytes; type: in vitro ADME
[18] = metabolism in human lung S9; type: in vitro ADME; details: data on file
[19] = metabolite identification in dog hepatocytes; type: in vitro ADME
[20] = tested on: COVID‐19; details: in combination with remdesivir, patients with COVID‐19; cited from earlier work
[21] = tested on: COVID‐19; details: phase III RUXCOVID study; cited from earlier work
[22] = all nezulcitinib doses, Total (n = 18)
[23] = single inhaled dose 1 mg (n = 6)
[24] = single inhaled dose 3 mg (n = 6)
[25] = single inhaled dose 10 mg (n = 6)
[26] = one participant, 10 mg, part B, by day 9, deemed not related to study drug
[27] = part B, 1 mg once daily for 7 days (n = 8)
[28] = part B, 3 mg once daily for 7 days (n = 8)
[29] = part B, 10 mg once daily for 7 days (n = 8)
[30] = part B, all nezulcitinib doses, Total (n = 24)

Sequence of JAK2 (O60674 849-1124 limits assumed): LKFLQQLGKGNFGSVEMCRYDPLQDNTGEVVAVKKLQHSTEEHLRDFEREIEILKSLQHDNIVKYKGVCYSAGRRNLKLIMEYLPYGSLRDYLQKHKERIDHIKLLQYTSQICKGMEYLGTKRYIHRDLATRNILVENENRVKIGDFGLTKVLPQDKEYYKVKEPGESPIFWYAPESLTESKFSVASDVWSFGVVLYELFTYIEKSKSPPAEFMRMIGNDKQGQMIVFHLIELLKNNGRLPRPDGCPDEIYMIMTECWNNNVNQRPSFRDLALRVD
Sequence of JAK1 (P23458 875-1153 limits assumed): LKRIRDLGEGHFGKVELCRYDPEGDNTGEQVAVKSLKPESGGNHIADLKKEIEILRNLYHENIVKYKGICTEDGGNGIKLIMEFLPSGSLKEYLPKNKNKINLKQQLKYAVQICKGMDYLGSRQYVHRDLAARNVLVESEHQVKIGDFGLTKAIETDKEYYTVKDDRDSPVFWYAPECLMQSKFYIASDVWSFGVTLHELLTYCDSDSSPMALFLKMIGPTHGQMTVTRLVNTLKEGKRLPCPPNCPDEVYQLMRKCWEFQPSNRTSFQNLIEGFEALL

CCc1cc(O)ccc1-c1ccc2c(-c3nc4c([nH]3)CN(C(C)C)[C@H](C(=O)N3CC(N(C)C)C3)C4)n[nH]c2c1 [Nezulcitinib]
amount eliminated in the urine and bile as unchanged compound [1]: minor amount | emitted fine particle dose, of the nominal dose [2]: 40% | Tmax [3]: ~1 h | AUC(0-t) ([3]; 1 mg): 18.7 ng·h/mL | Cmax ([3]; 1 mg): 5.5 ng/mL | Vd/F ([3]; 1 mg): 1390 L | AUC(0-t) ([3]; 3 mg): 45.2 ng·h/mL | Cmax ([3]; 3 mg): 13.8 ng/mL | Tmax ([3]; 3 mg): 1 h | Vd/F ([3]; 3 mg): 2300 L | AUC(0-t) ([3]; 10 mg): 157 ng·h/mL | Cmax ([3]; 10 mg): 47.3 ng/mL | Tmax ([3]; 10 mg): 1 h | Vd/F ([3]; 10 mg): 2200 L | dose proportionality of plasma exposures (Cmax and AUC0‐t) ([3]; part A, single dose 1, 3, 10 mg): increased proportionally | primary metabolite [4]: sulfation product | Ki [5]: 0.631 nM | DN AUCtau ([6]; part B day 7, 1 mg once daily): 21.0 (25.7) ng•h/ml/mg | DN Cmax,ss ([6]; part B day 7, 1 mg once daily): 5.6 (24.1) ng/ml/mg | DN AUCtau ([6]; part B day 7, 3 mg once daily): 17.2 (32.5) ng•h/ml/mg | DN Cmax,ss ([6]; part B day 7, 3 mg once daily): 5.9 (42.6) ng/ml/mg | DN AUCtau ([6]; part B day 7, 10 mg once daily): 17.8 (65.0) ng•h/ml/mg | DN Cmax,ss ([6]; part B day 7, 10 mg once daily): 5.0 (46.4) ng/ml/mg | AUC ([6]; 1 mg): 21 ng·h/mL | Cmax ([6]; 1 mg): 5.6 ng/mL | Tmax ([6]; 1 mg): 1 h | AUC ([6]; 3 mg): 51.6 ng·h/mL | Cmax ([6]; 3 mg): 17.6 ng/mL | Tmax ([6]; 3 mg): 1 h | AUC ([6]; 10 mg): 178 ng·h/mL | Cmax ([6]; 10 mg): 49.6 ng/mL | Tmax ([6]; 10 mg): 1 h | dose proportionality of plasma exposures (Cmax and AUC0–t) ([6]; part B, 7 days of once‐daily dosing 1, 3, 10 mg): increased proportionally | time to steady‐state plasma concentrations ([6]; part B, once‐daily dosing, from daily plasma trough concentrations): ≤ 4 days | Ctrough,ss ([6]; part B day 7, 1 mg once daily): 0.2 (29.5) ng/ml | Ctrough,ss ([6]; part B day 7, 3 mg once daily): 0.3 (39.0) ng/ml | Ctrough,ss ([6]; part B day 7, 10 mg once daily): 1.1 (83.6) ng/ml | Cum%Dose (cumulative percentage of administered dose excreted) ([7]; single inhaled dose 1 mg): 0.97 (38.3) % | Cum%Dose (cumulative percentage of administered dose excreted) ([7]; single inhaled dose 3 mg): 0.72 (17.5) % | Cum%Dose (cumulative percentage of administered dose excreted) ([7]; single inhaled dose 10 mg): 0.84 (41.6) % | IC50 [8]: 12.6 nM | fraction unbound [9]: 0.019 | inhibition of cytokine‐induced STAT6 phosphorylation [10]: inhibits | metabolic stability in lung S9 [11]: extensive conversion to the sulfation product | metabolic stability in lung S9 [12]: relatively stable | Ki [13]: 0.0501 nM | TEAE Cough [14, 22]: 2 (11) n (%) | TEAE Dizziness [14, 22]: 2 (11) n (%) | TEAE Headache [14, 22]: 1 (6) n (%) | TEAE related to nezulcitinib [14, 22]: 0 n (%) | Total participants with TEAEs [14, 22]: 6 (33) n (%) | TEAE Cough [14, 23]: 1 (17) n (%) | TEAE Dizziness [14, 23]: 1 (17) n (%) | TEAE Headache [14, 23]: 1 (17) n (%) | TEAE related to nezulcitinib [14, 23]: 0 n (%) | Total participants with TEAEs [14, 23]: 4 (67) n (%) | TEAE Cough [14, 24]: 0 n (%) | TEAE Dizziness [14, 24]: 0 n (%) | TEAE Headache [14, 24]: 0 n (%) | TEAE related to nezulcitinib [14, 24]: 0 n (%) | Total participants with TEAEs [14, 24]: 0 n (%) | TEAE Cough [14, 25]: 1 (17) n (%) | TEAE Dizziness [14, 25]: 1 (17) n (%) | TEAE Headache [14, 25]: 0 n (%) | TEAE related to nezulcitinib [14, 25]: 0 n (%) | Total participants with TEAEs [14, 25]: 2 (33) n (%) | tolerability ([14]; single inhaled dose, healthy participants): generally well‐tolerated | alanine aminotransferase (ALT) elevation [15, 26]: 3.8 × ULN | aspartate aminotransferase (AST) elevation [15, 26]: approximately 2.8 × ULN | Moderate or severe TEAEs [15, 27]: 0 n (%) | TEAE Cough [15, 27]: 0 n (%) | TEAE Dizziness [15, 27]: 1 (13) n (%) | TEAE Headache [15, 27]: 1 (13) n (%) | TEAE Lethargy [15, 27]: 1 (13) n (%) | TEAE Medical device site reaction [15, 27]: 0 n (%) | TEAE related to nezulcitinib [15, 27]: 0 n (%) | Total participants with TEAEs [15, 27]: 4 (50) n (%) | Moderate or severe TEAEs [15, 28]: 0 n (%) | TEAE Cough [15, 28]: 2 (25) n (%) | TEAE Dizziness [15, 28]: 1 (13) n (%) | TEAE Headache [15, 28]: 3 (38) n (%) | TEAE Lethargy [15, 28]: 0 n (%) | TEAE Medical device site reaction [15, 28]: 0 n (%) | TEAE related to nezulcitinib [15, 28]: 0 n (%) | Total participants with TEAEs [15, 28]: 3 (38) n (%) | Moderate or severe TEAEs [15, 29]: 2 (25) n (%) | TEAE Cough [15, 29]: 3 (38) n (%) | TEAE Dizziness [15, 29]: 1 (13) n (%) | TEAE Headache [15, 29]: 0 n (%) | TEAE Lethargy [15, 29]: 0 n (%) | TEAE Medical device site reaction [15, 29]: 1 (13) n (%) | TEAE related to nezulcitinib [15, 29]: 1 (13) n (%) | Total participants with TEAEs [15, 29]: 6 (75) n (%) | TEAE Cough [15, 30]: 5 (21) n (%) | TEAE Dizziness [15, 30]: 3 (13) n (%) | TEAE Headache [15, 30]: 4 (17) n (%) | TEAE Lethargy [15, 30]: 1 (4) n (%) | TEAE Medical device site reaction [15, 30]: 1 (4) n (%) | TEAE related to nezulcitinib [15, 30]: 1 (4) n (%) | Total participants with TEAEs [15, 30]: 13 (54) n (%) | changes from baseline in vital sign and ECG assessments ([15]; parts A and B): No clinically significant changes | severe or serious AEs ([15]; parts A and B): No severe or serious AEs | tolerability ([15]; single daily doses up to 10 mg for 7 days, healthy participants): generally well‐tolerated | Ki [16]: 0.0251 nM | primary metabolite [17]: an oxidation, methylation, and glucuronidation product | metabolic stability in lung S9 [18]: relatively stable | primary metabolite [19]: sulfation product

CCS(=O)(=O)N1CC(CC#N)(n2cc(-c3ncnc4[nH]ccc34)cn2)C1 [baricitinib]
recovery time [20]: significantly shortened recovery time

N#CC[C@H](C1CCCC1)n1cc(-c2ncnc3[nH]ccc23)cn1 [ruxolitinib]
primary end point [21]: did not meet its primary end point
